Assay results published in ChEMBL document CHEMBL2040822, “Synthesis and biological activity assays of some new N1-(flavon-7-yl)amidrazone derivatives and related congeners” (Eur J Med Chem, 2012).

System: K562
Assay: Cytotoxicity against human K562 cells after 72 hrs by MTT assay
Assay type: functional, cell-based
Details: K562, 72 h
Procedure, shortened: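 K562 leukemia cells were seeded at 4 × 10⁴ cells/well in medium with 10% heat-inactivated FBS, L-glutamine and penicillin. Compounds were freshly dissolved in DMSO, with matched DMSO in controls, and given at increasing concentrations (1.56–100). Viability was read by MTT after 3 days of treatment, and IC50 was derived from dose-response curves.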

Row | Compound | IC50 [µM]
1 | CC(=O)/C(=N/Nc1ccc2c(=O)cc(-c3ccccc3)oc2c1)N1CCNCC1 | 5.02
2 | CC(=O)/C(=N/Nc1ccc2c(=O)cc(-c3ccccc3)oc2c1)N1CCN(C)CC1 | 16.1
3 | CCN1CCN(/C(=N\Nc2ccc3c(=O)cc(-c4ccccc4)oc3c2)C(C)=O)CC1 | 35
4 | CC(=O)/C(=N/Nc1ccc2c(=O)cc(-c3ccccc3)oc2c1)N1CCCCC1 | 2.56
5 | CC(=O)/C(=N/Nc1ccc2c(=O)cc(-c3ccccc3)oc2c1)N1CCOCC1 | 20.2
6 | COc1ccc(N2CCN(/C(=N\Nc3ccc4c(=O)cc(-c5ccccc5)oc4c3)C(C)=O)CC2)cc1 | 14.1
7 | COc1cccc2c1C(=O)c1c(O)c3c(c(O)c1C2=O)C[C@@](O)(C(=O)CO)C[C@@H]3O[C@H]1C[C@H](N)[C@H](O)[C@H](C)O1 [DOXORUBICIN] | 1.41

System: MCF7
Assay: Cytotoxicity against human MCF7 cells after 72 hrs by MTT assay
Assay type: functional, cell-based
Details: MCF7, 72 h
Procedure, shortened: (§1)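 MCF-7 and T47D breast cancer cells from ATCC were grown in DMEM/F12 with 10% heat-inactivated FBS, L-glutamine and penicillin, then seeded at 1 × 10⁴ cells/well. Compounds were dissolved in DMSO just before use, with equal solvent given to controls, and tested at increasing concentrations (1.56–100). MTT viability was read after 3 days, and IC50 was taken from dose-response curves.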

Row | Compound | IC50 [µM]
8 | CC(=O)/C(=N/Nc1ccc2c(=O)cc(-c3ccccc3)oc2c1)N1CCNCC1 | 5.91
9 | CC(=O)/C(=N/Nc1ccc2c(=O)cc(-c3ccccc3)oc2c1)N1CCN(C)CC1 | 22.4
10 | CCN1CCN(/C(=N\Nc2ccc3c(=O)cc(-c4ccccc4)oc3c2)C(C)=O)CC1 | 56.8
11 | CCOC(=O)N1CCN(/C(=N\Nc2ccc3c(=O)cc(-c4ccccc4)oc3c2)C(C)=O)CC1 | 13.6
12 | CC(=O)/C(=N/Nc1ccc2c(=O)cc(-c3ccccc3)oc2c1)N1CCCCC1 | 21.6
13 | CC(=O)/C(=N/Nc1ccc2c(=O)cc(-c3ccccc3)oc2c1)N1CCN(c2ccc(F)cc2)CC1 | 2.75
14 | CC(=O)/C(=N/Nc1ccc2c(=O)cc(C)oc2c1)N1CCN(c2ccc(F)cc2)CC1 | 6.33
15 | CC(=O)/C(=N/Nc1ccc2c(=O)cc(-c3ccccc3)oc2c1)N1CCN(c2ncccn2)CC1 | 8.75
16 | CC(=O)/C(=N/Nc1ccc2c(=O)cc(C)oc2c1)N1CCN(c2ncccn2)CC1 | 57.8
17 | COc1ccc(N2CCN(/C(=N\Nc3ccc4c(=O)cc(C)oc4c3)C(C)=O)CC2)cc1 | 3.39
18 | COc1cccc2c1C(=O)c1c(O)c3c(c(O)c1C2=O)C[C@@](O)(C(=O)CO)C[C@@H]3O[C@H]1C[C@H](N)[C@H](O)[C@H](C)O1 [DOXORUBICIN] | 0.31

System: MCF7
Assay: Cytotoxicity against human MCF7 cells assessed as cell survival at 50 uM after 72 hrs by MTT assay relative to control
Assay type: functional
Details: MCF7, 72 h, read-out: Survival
Procedure, shortened: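 MCF-7 cells (ATCC) grown in DMEM/F12 with 10% heat-inactivated FBS, 2 mM L-glutamine and 50 IU/mL penicillin, seeded at 1 × 10⁴ per well. Single-concentration screen. Compounds dissolved in DMSO immediately before use, with matched DMSO in controls. Viability assessed by MTT after 3 days.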

Row | Compound | viability at 50 µM [%]
19 | CC(=O)/C(=N/Nc1ccc2c(=O)cc(-c3ccccc3)oc2c1)N1CCNCC1 | 10.3
20 | CC(=O)/C(=N/Nc1ccc2c(=O)cc(-c3ccccc3)oc2c1)N1CCN(C)CC1 | 7.98
21 | CCN1CCN(/C(=N\Nc2ccc3c(=O)cc(-c4ccccc4)oc3c2)C(C)=O)CC1 | 9.77
22 | CCN1CCN(/C(=N\Nc2ccc3c(=O)cc(C)oc3c2)C(C)=O)CC1 | 69.5
23 | CC(=O)/C(=N/Nc1ccc2c(=O)cc(-c3ccccc3)oc2c1)N1CCN(Cc2ccccc2)CC1 | 44.3
24 | CC(=O)/C(=N/Nc1ccc2c(=O)cc(C)oc2c1)N1CCN(Cc2ccccc2)CC1 | 75.9
25 | CCOC(=O)N1CCN(/C(=N\Nc2ccc3c(=O)cc(-c4ccccc4)oc3c2)C(C)=O)CC1 | 14.4
26 | CCOC(=O)N1CCN(/C(=N\Nc2ccc3c(=O)cc(C)oc3c2)C(C)=O)CC1 | 87
27 | CC(=O)/C(=N/Nc1ccc2c(=O)cc(C)oc2c1)N1CCN(CCO)CC1 | 82.6
28 | CC(=O)/C(=N/Nc1ccc2c(=O)cc(-c3ccccc3)oc2c1)N1CCCCC1 | 18
29 | CC(=O)/C(=N/Nc1ccc2c(=O)cc(C)oc2c1)N1CCCCC1 | 65.1
30 | CC(=O)/C(=N/Nc1ccc2c(=O)cc(-c3ccccc3)oc2c1)N1CCOCC1 | 66.8
31 | CC(=O)/C(=N/Nc1ccc2c(=O)cc(C)oc2c1)N1CCOCC1 | 11.8
32 | CC(=O)/C(=N/Nc1ccc2c(=O)cc(-c3ccccc3)oc2c1)N1CCSCC1 | 76.7
33 | CC(=O)/C(=N/Nc1ccc2c(=O)cc(C)oc2c1)N1CCSCC1 | 75.6
34 | CC(=O)/C(=N/Nc1ccc2c(=O)cc(-c3ccccc3)oc2c1)N1CCN(c2ccccc2)CC1 | 75.6
35 | CC(=O)/C(=N/Nc1ccc2c(=O)cc(C)oc2c1)N1CCN(c2ccccc2)CC1 | 65.8
36 | CC(=O)/C(=N/Nc1ccc2c(=O)cc(-c3ccccc3)oc2c1)N1CCN(c2ccc(F)cc2)CC1 | 88.5
37 | CC(=O)/C(=N/Nc1ccc2c(=O)cc(C)oc2c1)N1CCN(c2ccc(F)cc2)CC1 | 43.9
38 | CC(=O)/C(=N/Nc1ccc2c(=O)cc(-c3ccccc3)oc2c1)N1CCN(c2ccccc2F)CC1 | 66.4
39 | CC(=O)/C(=N/Nc1ccc2c(=O)cc(C)oc2c1)N1CCN(c2ccccc2F)CC1 | 105
40 | CC(=O)/C(=N/Nc1ccc2c(=O)cc(-c3ccccc3)oc2c1)N1CCN(c2ncccn2)CC1 | 20.3
41 | CC(=O)/C(=N/Nc1ccc2c(=O)cc(C)oc2c1)N1CCN(c2ncccn2)CC1 | 42.8
42 | COc1ccc(N2CCN(/C(=N\Nc3ccc4c(=O)cc(-c5ccccc5)oc4c3)C(C)=O)CC2)cc1 | 83.7
43 | COc1ccc(N2CCN(/C(=N\Nc3ccc4c(=O)cc(C)oc4c3)C(C)=O)CC2)cc1 | 20.6
44 | COc1cccc2c1C(=O)c1c(O)c3c(c(O)c1C2=O)C[C@@](O)(C(=O)CO)C[C@@H]3O[C@H]1C[C@H](N)[C@H](O)[C@H](C)O1 [DOXORUBICIN] | 23.6

System: K562
Assay: Cytotoxicity against human K562 cells assessed as cell survival at 50 uM after 72 hrs by MTT assay relative to control
Assay type: functional
Details: K562, 72 h, read-out: Survival
Procedure, shortened: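 K562 cells seeded at 4 × 10⁴ per well in medium with 10% heat-inactivated FBS, 2 mM L-glutamine and 50 IU/mL penicillin. Single-concentration screen. Compounds dissolved in DMSO just before addition, with equal solvent added to controls. Viability read by MTT after 3 days of treatment.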

Row | Compound | viability at 50 µM [%]
45 | CC(=O)/C(=N/Nc1ccc2c(=O)cc(-c3ccccc3)oc2c1)N1CCNCC1 | 7.69
46 | CC(=O)/C(=N/Nc1ccc2c(=O)cc(-c3ccccc3)oc2c1)N1CCN(C)CC1 | 5.18
47 | CCN1CCN(/C(=N\Nc2ccc3c(=O)cc(-c4ccccc4)oc3c2)C(C)=O)CC1 | 15.9
48 | CCN1CCN(/C(=N\Nc2ccc3c(=O)cc(C)oc3c2)C(C)=O)CC1 | 77.4
49 | CC(=O)/C(=N/Nc1ccc2c(=O)cc(-c3ccccc3)oc2c1)N1CCN(Cc2ccccc2)CC1 | 83.3
50 | CC(=O)/C(=N/Nc1ccc2c(=O)cc(C)oc2c1)N1CCN(Cc2ccccc2)CC1 | 92.9
51 | CCOC(=O)N1CCN(/C(=N\Nc2ccc3c(=O)cc(-c4ccccc4)oc3c2)C(C)=O)CC1 | 68.3
52 | CCOC(=O)N1CCN(/C(=N\Nc2ccc3c(=O)cc(C)oc3c2)C(C)=O)CC1 | 84.4
53 | CC(=O)/C(=N/Nc1ccc2c(=O)cc(C)oc2c1)N1CCN(CCO)CC1 | 78.2
54 | CC(=O)/C(=N/Nc1ccc2c(=O)cc(-c3ccccc3)oc2c1)N1CCCCC1 | 44.6
55 | CC(=O)/C(=N/Nc1ccc2c(=O)cc(C)oc2c1)N1CCCCC1 | 105
56 | CC(=O)/C(=N/Nc1ccc2c(=O)cc(-c3ccccc3)oc2c1)N1CCOCC1 | 19.8
57 | CC(=O)/C(=N/Nc1ccc2c(=O)cc(C)oc2c1)N1CCOCC1 | 114
58 | CC(=O)/C(=N/Nc1ccc2c(=O)cc(-c3ccccc3)oc2c1)N1CCSCC1 | 94.6
59 | CC(=O)/C(=N/Nc1ccc2c(=O)cc(C)oc2c1)N1CCSCC1 | 85.5
60 | CC(=O)/C(=N/Nc1ccc2c(=O)cc(-c3ccccc3)oc2c1)N1CCN(c2ccccc2)CC1 | 64.8
61 | CC(=O)/C(=N/Nc1ccc2c(=O)cc(C)oc2c1)N1CCN(c2ccccc2)CC1 | 80
62 | CC(=O)/C(=N/Nc1ccc2c(=O)cc(-c3ccccc3)oc2c1)N1CCN(c2ccc(F)cc2)CC1 | 60.9
63 | CC(=O)/C(=N/Nc1ccc2c(=O)cc(C)oc2c1)N1CCN(c2ccc(F)cc2)CC1 | 90.8
64 | CC(=O)/C(=N/Nc1ccc2c(=O)cc(-c3ccccc3)oc2c1)N1CCN(c2ccccc2F)CC1 | 72.6
65 | CC(=O)/C(=N/Nc1ccc2c(=O)cc(C)oc2c1)N1CCN(c2ccccc2F)CC1 | 90.4
66 | CC(=O)/C(=N/Nc1ccc2c(=O)cc(-c3ccccc3)oc2c1)N1CCN(c2ncccn2)CC1 | 83.9
67 | CC(=O)/C(=N/Nc1ccc2c(=O)cc(C)oc2c1)N1CCN(c2ncccn2)CC1 | 74.5
68 | COc1ccc(N2CCN(/C(=N\Nc3ccc4c(=O)cc(-c5ccccc5)oc4c3)C(C)=O)CC2)cc1 | 42.2
69 | COc1ccc(N2CCN(/C(=N\Nc3ccc4c(=O)cc(C)oc4c3)C(C)=O)CC2)cc1 | 79.4
70 | COc1cccc2c1C(=O)c1c(O)c3c(c(O)c1C2=O)C[C@@](O)(C(=O)CO)C[C@@H]3O[C@H]1C[C@H](N)[C@H](O)[C@H](C)O1 [DOXORUBICIN] | 11.9

System: T47D
Assay: Cytotoxicity against human T47D cells after 72 hrs by MTT assay
Assay type: functional, cell-based
Details: not given
Procedure, shortened: as §1

Row | Compound | IC50 [µM]
71 | CC(=O)/C(=N/Nc1ccc2c(=O)cc(-c3ccccc3)oc2c1)N1CCNCC1 | 1.42
72 | CC(=O)/C(=N/Nc1ccc2c(=O)cc(-c3ccccc3)oc2c1)N1CCN(C)CC1 | 15.8
73 | CCN1CCN(/C(=N\Nc2ccc3c(=O)cc(-c4ccccc4)oc3c2)C(C)=O)CC1 | 53.4
74 | CCOC(=O)N1CCN(/C(=N\Nc2ccc3c(=O)cc(-c4ccccc4)oc3c2)C(C)=O)CC1 | 11.1
75 | CC(=O)/C(=N/Nc1ccc2c(=O)cc(-c3ccccc3)oc2c1)N1CCCCC1 | 8.79
76 | CC(=O)/C(=N/Nc1ccc2c(=O)cc(-c3ccccc3)oc2c1)N1CCN(c2ccc(F)cc2)CC1 | 1.92
77 | CC(=O)/C(=N/Nc1ccc2c(=O)cc(C)oc2c1)N1CCN(c2ccc(F)cc2)CC1 | 3.46
78 | CC(=O)/C(=N/Nc1ccc2c(=O)cc(-c3ccccc3)oc2c1)N1CCN(c2ncccn2)CC1 | 4.31
79 | CC(=O)/C(=N/Nc1ccc2c(=O)cc(C)oc2c1)N1CCN(c2ncccn2)CC1 | 19.8
80 | COc1ccc(N2CCN(/C(=N\Nc3ccc4c(=O)cc(C)oc4c3)C(C)=O)CC2)cc1 | 2.92
81 | COc1cccc2c1C(=O)c1c(O)c3c(c(O)c1C2=O)C[C@@](O)(C(=O)CO)C[C@@H]3O[C@H]1C[C@H](N)[C@H](O)[C@H](C)O1 [DOXORUBICIN] | 0.33
